Common to all, as to type: cell-based, human
The test system of one assay is OCI-Ly3 cells. As to the kind of experiment: Growth inhibition, ATP-based luminescent assay. The note with it: 50 µM, 48 hr. Put shortly: (§1)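 Cells received a single dose of test compound over a concentration range and proliferation was read at 48 hr by luminescent ATP quantification. Luminescence was converted to cell number using per-line standard curves built from trypan blue counts. Viability was normalised to controls and expressed as 1 − fractional viability, and GI25/GI50 were fitted. Experiments were run three times in triplicate.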

Assay [1] has as its system nuclear c-REL in HBL-1 cells. As to the kind of experiment: c-REL flow cytometry of whole cells or isolated nuclei. Particulars: 200 nM MI-2 or 50 µM Z-VRPR-FMK, 24 hr. Put shortly: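 HBL-1 cells were exposed for 24 hr to 200 nM test compound, to 50 µM Z-VRPR-FMK as positive control, or to vehicle. c-REL was then measured by flow cytometry in whole cells and in isolated nuclei.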
(A flow cytometer gives signals particle by particle.)

Assay [2] has as its system GCB-DLBCL cell lines (OCI-Ly7 and OCI-Ly1). In words: Growth inhibition, ATP-based luminescent assay. Particulars: 50 µM, 48 hr. Put shortly: as §1
The test system of another assay is U2932 cells. In words: Growth inhibition, ATP-based luminescent assay. The note with it: 50 µM, 48 hr. Put shortly: as §1
The test system of a further assay is OCI-Ly10 cells. In words: Growth inhibition, ATP-based luminescent assay. Particulars: 50 µM, 48 hr. The procedure, abridged: as §1
The subject of another assay is HBL-1 cells. As to the kind of experiment: Growth inhibition, ATP-based luminescent assay. The note with it: 50 µM, 48 hr. Put shortly: as §1
The subject of another assay is TMD8 cells. As to the kind of experiment: Growth inhibition, ATP-based luminescent assay. The note with it: 50 µM, 48 hr. Put shortly: as §1
The test system of another assay is HLY-1 cells. In words: Growth inhibition, ATP-based luminescent assay. Particulars: 50 µM, 48 hr. The procedure, abridged:
as §1

We go through 1 substance from article PMC3984478 (Cancer cell, 2012).

As for Z-VRPR-FMK [reference compound], the response of proliferation entry in the assay on OCI-Ly3 cells is “inhibition of proliferation”; in assay [2], “did not respond”; in the assay with U2932 cells, “relatively little response”; in the assay on OCI-Ly10 cells, “inhibition of proliferation”; in the assay with HBL-1 cells, “inhibition of proliferation”; with TMD8 cells it was “inhibition of proliferation”. In the assay on HLY-1 cells, the response of proliferation entry is reported as “relatively little response”. The “nuclear c-REL (flow cytometry)” value in assay [1] is given as “reduced nuclear c-REL to a similar extent”.
